T cruzi inh: inhibitors of intracellular T. cruzi growth, primary screen, luminescence, NIH3T3 host cells. T. cruzi beta-gal in NIH3T3, 90 h. inhibition, % (no concentration beside the values). actives 1.4% (n = 300,000). AID 1885, 2009;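 active means mean inhibition across valid replicates above about 55%, limit read from the data; inconclusive means mean below that limit but half or more replicates reach it; inactive means mean below it, under half of replicates reach it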;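 further: signal also drops with host cell toxicity which is not excluded here; 0% = plate median of DMSO wells and 100% = zero luminescence signal; higher percent means less beta-gal luminescence so fewer parasites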
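Incubation – ≥90 h infection period, 3 h prior cell attachment · System – NIH/3T3 fibroblasts plus reporter T. cruzi · Doses – compound pinned at 50 nL/well, DMSO · Read-out basis – percent inhibition of parasite-derived β-gal signal · Signal – luminescent β-galactosidase signal after 60 min lysis · Also added – 5000 T. cruzi trypomastigotes/well · Medium – Low-serum DMEM with 2% FBS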
TAG inh: inhibitors of triacylglycerol accumulation, primary screen, cell-based, uHTS, fluorescence, H9c2 | H9c2 cells, Nile Red lipid (TAG) fluorescence; cells loaded with 200 µM oleic acid | inhibition, % at 12.5 µM | actives 0.66% (n = 230,000);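 active means pattern-corrected inhibition of lipid staining of at least 50% with the nuclear-stain viability signal not falling by more than 50%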;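 further: 0% = DMSO wells and 100% = triacsin C control wells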
Bfl-1 A1 inh: caspase 3/7 activation in MEF A1-2A-BIM cells, primary screen, A1 inhibitor project, cell-based, luminescence, HTS; actives 0.066% (n = 330,000); Caspase-Glo 3/7 luminescence, 3 h; percent of clofoctol response, vehicle zero; caspase activation, % (concentration not given with the values);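 active means over half of replicate activation scores above 10%, or exactly half above 10 with the replicate mean above 10; inconclusive means replicate mean below 10 yet half the replicates above 10; inactive means over half of replicates below 10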
CSC inhib: cancer stem cell viability inhibitors, primary screen, luminescence. actives 1.1% (n = 300,000). AID 2717, 2010. inhibition, % at 7.5 µM. cancer stem cell-like cells viability; in the data active means inhibition above about 75%; inconclusive means no clear call, values can overlap the other calls; tested in HMLE shEcad cells
Calb FLC: C. albicans growth inhibition with fluconazole, primary screen, CaCi-2 strain, Alamar Blue fluorescence; C. albicans CaCi-2 + fluconazole, 48 h; growth inhibition, % (no concentration beside the values); actives 0.57% (n = 300,000); AID 1979, 2009;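 active means growth inhibition above about 58% in most replicates, limit read from the data, passing the limit was not always enough; inconclusive means exactly half the replicates above a set limit; inactive means most replicates below a set limit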;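 further: all wells also contain fluconazole at 8 µg/ml as a sub-toxic cotreatment; 0% = median of DMSO wells and 100% = median of geldanamycin control wells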
Beta cell apopt: inhibitors of cytokine-induced beta cell apoptosis, primary screen, luminescence | protection from apoptosis, % (test concentration not listed) | INS-1E cytokine-induced death, ATP luminescence, 48 h; percent of positive-control rescue, neutral wells zero | actives 0.8% (n = 300,000) | AID 435005, 2010;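 active means Every replicate reaches about 75%, or at least half do and their mean reaches it too, limit read from the data; inconclusive means At least half of replicates reach the limit but their mean does not; inactive means Under half of replicates reach the limit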;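 further: 0% = cytokine-treated negative control wells and 100% = positive control rescue; higher means more ATP so stronger rescue from cytokine killing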
* hit, by the source's call. An excerpt weighted towards active compounds, which were near 3.1% of everything screened.

What do the screens show for `Cc1ccc(CN2C(=O)CCC2C(=O)NCCc2ccccc2)cc1` (stereo unspecified)?
T cruzi inh: 4.8; Bfl-1 A1 inh: -0.9; Calb FLC: -5.7

What do the screens show for `Cc1nnc(NC(=O)c2ccc(S(=O)(=O)N(C)Cc3ccccc3)cc2)o1`?
T cruzi inh: -3.4; TAG inh: -6.6; Bfl-1 A1 inh: -0.6; CSC inhib: 22.3; Calb FLC: 87.4*; Beta cell apopt: 0.1

Results for CCC(Sc1nc(C)cc(C)n1)C(=O)Nc1cc(C)on1 (stereo unspecified) ?
T cruzi inh: -4.9; TAG inh: -13.4; Bfl-1 A1 inh: 0.2; CSC inhib: 2.9; Calb FLC: -23.7; Beta cell apopt: 1.9

Results for C=CCn1c(NC(=O)c2ccc(C)cc2)nc2ccccc21 ?
T cruzi inh: 61.3*; Bfl-1 A1 inh: 0.7; CSC inhib: 6.7; Calb FLC: 0.9; Beta cell apopt: 16.9

Results for Cc1nn(Cc2ccc(C(=O)NN)cc2)c(C)c1Cl ?
T cruzi inh: -3.0; TAG inh: -3.4; Bfl-1 A1 inh: -0.2; CSC inhib: -4.4; Calb FLC: -19.7; Beta cell apopt: -2.8

Results for O=C(NNC(=O)C(Cl)Cl)c1cnn(-c2ccccc2)c1C(F)(F)F ?
T cruzi inh: -12.5; TAG inh: 6.5; Bfl-1 A1 inh: 0.2; CSC inhib: 9.6; Calb FLC: -5.3; Beta cell apopt: 2.0

How did CC(=O)C1=C(C)NC(SCC(=O)c2ccc(F)cc2)=C(C#N)C1c1ccco1 (stereo unspecified) do in these assays?
T cruzi inh: 19.7; Bfl-1 A1 inh: -0.8; CSC inhib: -6.4; Calb FLC: 39.6; Beta cell apopt: -4.2

How did CCCOc1ccc(Br)cc1CSC(=N)N do in these assays?
T cruzi inh: 6.5; Bfl-1 A1 inh: -0.7; CSC inhib: 26.0; Calb FLC: -29.3; Beta cell apopt: 98.9*

Results for COc1ccc(C2CC(c3cccc(Cl)c3)=NN2c2ccc(S(N)(=O)=O)cc2)cc1 (stereo unspecified) ?
TAG inh: -11.0

What do the screens show for `Cc1cc(=O)[nH]c(SCC(=O)/C=C2\N(C)c3ccccc3C2(C)C)n1`?
T cruzi inh: 14.7; Bfl-1 A1 inh: 0.3; CSC inhib: -8.2; Calb FLC: -0.7; Beta cell apopt: 116.6*

Results for Cc1ccc(SCCOCCN2CC(C)OC(C)C2)cc1 (stereo unspecified) ?
T cruzi inh: 57.2*; TAG inh: -5.2; Bfl-1 A1 inh: -0.2; CSC inhib: 44.3; Calb FLC: 0.9; Beta cell apopt: -12.9

How did O=c1c2ccc(Cl)cc2nc(-c2cccc(C(F)(F)F)c2)n1O do in these assays?
T cruzi inh: -7.6; TAG inh: -1.2; Bfl-1 A1 inh: 0.1; CSC inhib: -5.9; Calb FLC: 78.9*; Beta cell apopt: 51.3

What do the screens show for `Cc1ccc(C(=O)Nc2cccc(S(=O)(=O)N3CCCCC3)c2)cc1[N+](=O)[O-]`?
TAG inh: 1.9; Bfl-1 A1 inh: -0.8; CSC inhib: 15.4; Beta cell apopt: -5.1

What do the screens show for `Nc1ccccc1Nc1cc(-c2cccc(Cl)c2)nn1-c1ccccc1`?
T cruzi inh: 57.1*; Bfl-1 A1 inh: -0.8; CSC inhib: 47.2; Calb FLC: -17.6; Beta cell apopt: 4.0

What do the screens show for `Cc1ccccc1SCC(=O)Nc1cc(C(F)(F)F)ccc1N1CCOCC1`?
T cruzi inh: 64.6*; TAG inh: -0.1; Bfl-1 A1 inh: 0.2; CSC inhib: 26.4; Calb FLC: -0.5; Beta cell apopt: 2.9

What do the screens show for `Cc1nc(NC(=O)c2ccco2)sc1-c1csc(Nc2ccc(Cl)cc2)n1`?
T cruzi inh: 30.4; Bfl-1 A1 inh: -1.2; CSC inhib: 91.4*; Calb FLC: 3.7; Beta cell apopt: 7.3

What do the screens show for `O=C(Nc1ccncc1)c1cc(-c2cccc(Br)c2)nc2ccccc12`?
T cruzi inh: 40.0; TAG inh: 23.3; Bfl-1 A1 inh: 0.4; CSC inhib: 106.1*; Calb FLC: -9.1; Beta cell apopt: 32.9

Results for Cc1ccc(NC(=O)c2nc(S(=O)(=O)Cc3ccccc3C)ncc2Cl)cc1C ?
T cruzi inh: -59.3; Bfl-1 A1 inh: 1.8; CSC inhib: 103.4*; Calb FLC: -3.4; Beta cell apopt: 52.3

What do the screens show for `COc1cccc(N=Nc2ccc(O)c3ncccc23)c1`?
T cruzi inh: 34.4; Bfl-1 A1 inh: -8.3; CSC inhib: 123.3*; Calb FLC: 101.2*; Beta cell apopt: 104.3*

What do the screens show for `CCN(CC(=O)Nc1c(F)cccc1F)C(=O)c1ccc(Cl)c(S(=O)(=O)N2CCCCC2)c1`?
T cruzi inh: 12.8; TAG inh: -3.4; Bfl-1 A1 inh: 1.8; CSC inhib: -27.1; Calb FLC: 0.7; Beta cell apopt: 2.2

How did Cc1ccc(CNC(=O)C2CCC(=O)N(CC3CCCCC3)C2)o1 (stereo unspecified) do in these assays?
T cruzi inh: -12.3; TAG inh: -16.6; Bfl-1 A1 inh: 0.8; CSC inhib: -5.9; Calb FLC: -6.2; Beta cell apopt: -3.3

Results for COc1ccc(/C=C/C(=O)OCC(=O)Nc2ccc3c(c2)OCO3)cc1 ?
TAG inh: -3.3; Bfl-1 A1 inh: 0.4; CSC inhib: -6.3; Beta cell apopt: -6.1

How did CSc1ccccc1C(=O)Nc1cc(C)ccc1C do in these assays?
T cruzi inh: 4.4; Bfl-1 A1 inh: 0.4; CSC inhib: 78.2*; Calb FLC: -20.9; Beta cell apopt: -15.1

What do the screens show for `Cc1ccc2nc(C3CCCN(C(=S)Nc4ccccc4C)C3)[nH]c2c1` (stereo unspecified)?
T cruzi inh: 66.6*; Bfl-1 A1 inh: -0.6; CSC inhib: 7.3; Calb FLC: -2.3; Beta cell apopt: 9.4

How did Clc1cccc(-c2nc(NCCN3CCOCC3)c3ccccc3n2)c1 do in these assays?
T cruzi inh: 19.9; TAG inh: 4.8; Bfl-1 A1 inh: -0.4; CSC inhib: 11.0; Calb FLC: 63.0; Beta cell apopt: -7.6

What do the screens show for `CN(C(=O)c1cccc(NC(=O)Cc2ccc(NC(=O)C3CCCN(C(=O)c4ccccc4)C3)cc2)c1)C1CCCCC1` (stereo unspecified)?
TAG inh: 19.9

What do the screens show for `CC(NC(=O)c1ccccc1)c1nnc(SCC(=O)NC2CCCC2)n1C` (stereo unspecified)?
T cruzi inh: -13.3; Bfl-1 A1 inh: 0.6; CSC inhib: 12.2; Calb FLC: -10.0; Beta cell apopt: -0.4

Results for CC1(C)CC(=O)C=C(N2CCNCC2)C1 ?
T cruzi inh: -5.1; TAG inh: -8.8; Bfl-1 A1 inh: 0.9; CSC inhib: -11.9; Calb FLC: -5.9; Beta cell apopt: -0.2

Results for COC(Cn1c2c(c3cc(C)ccc31)CCCC2NCc1ccccc1)OC (stereo unspecified) ?
T cruzi inh: 9.6; TAG inh: -15.6; Calb FLC: -0.1

What do the screens show for `Cc1ncc(CN2CCN(Cc3ccccc3)C(CCO)C2)s1` (stereo unspecified)?
T cruzi inh: 19.5; TAG inh: -16.0; Bfl-1 A1 inh: 0.6; CSC inhib: 2.9; Calb FLC: 26.6; Beta cell apopt: -6.0
